{"source": "paper PMC5644118", "about": "(Chemical Science, 2014)", "target": "heparin-stabilized human rhSkin β-tryptase (Homo sapiens, UniProt P20231)", "sequence (P20231 31-275)": "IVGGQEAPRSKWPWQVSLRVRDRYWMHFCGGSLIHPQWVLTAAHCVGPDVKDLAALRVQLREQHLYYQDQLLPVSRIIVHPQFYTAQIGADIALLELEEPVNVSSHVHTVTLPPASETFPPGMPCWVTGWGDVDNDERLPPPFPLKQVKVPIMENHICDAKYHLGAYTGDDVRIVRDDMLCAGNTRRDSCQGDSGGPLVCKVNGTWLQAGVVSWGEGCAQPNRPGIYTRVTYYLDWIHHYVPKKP", "assay": "β-tryptase enzyme inhibition assay", "format": "biochemical", "how_it_was_run": "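Heparin-stabilized recombinant human skin β-tryptase in 50 mM Tris-HCl, pH 7.4, run in a high-throughput format. Activity was read as release of free AMC from the cleaved Gly-Pro-Arg-AMC peptide substrate. Inhibition mode was assessed by Dixon plots (1/v against inhibitor concentration) at substrate 25, 50, 75, 100, 150 and 200 μM.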"}
{"smiles": "C[C@H](NC(=O)CNC(=O)CCC(=O)N/N=C/c1cc(/C=N/NC(=O)CCC(=O)NCC(=O)N[C@@H](C)C(=O)N[C@@H](Cc2ccccc2)C(=O)N[C@@H](CCC(=O)O)C(N)=O)cc(/C=N/NC(=O)CCC(=O)NCC(=O)N[C@@H](C)C(=O)N[C@@H](Cc2ccccc2)C(=O)N[C@@H](CCC(=O)O)C(N)=O)c1)C(=O)N[C@@H](Cc1ccccc1)C(=O)N[C@@H](CCC(=O)O)C(N)=O", "note": "[5(E)3]", "values": [{"measurement": "inhibition of β-tryptase (in words)", "result": "no inhibition of β-tryptase at all"}]}
